The target in data set [1] is T1, Histone deacetylase 11 (Homo sapiens, UniProt Q96DB2).
T1 sequence (Q96DB2 whole entry): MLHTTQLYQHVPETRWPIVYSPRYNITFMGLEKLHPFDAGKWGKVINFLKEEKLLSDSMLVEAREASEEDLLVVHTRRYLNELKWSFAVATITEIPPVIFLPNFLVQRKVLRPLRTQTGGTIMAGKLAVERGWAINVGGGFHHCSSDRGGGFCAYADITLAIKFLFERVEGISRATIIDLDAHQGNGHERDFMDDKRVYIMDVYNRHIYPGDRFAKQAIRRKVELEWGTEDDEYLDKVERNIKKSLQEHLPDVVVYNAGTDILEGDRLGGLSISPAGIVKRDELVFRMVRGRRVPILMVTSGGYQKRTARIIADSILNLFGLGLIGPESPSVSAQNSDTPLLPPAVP
Description: Inhibition of full length N-terminal GST-tagged recombinant human HDAC11 expressed in baculovirus using Arg-His-Lys-Lys (Ac) as substrate after 1 hr by fluorescence plate reader analysis.

Data set [2] is filed under the species Homo sapiens. As to the kind of experiment: Selectivity ratio of IC50 for full length C-terminal His6x-tagged recombinant human HDAC8 to IC50 for N-terminal GST-tagged recombinant HDAC6 (unknown origin).
Data set [3] has as its target Histone deacetylase 4 (Homo sapiens, UniProt P56524). As to the kind of experiment: Inhibition of N-terminal GST-tagged recombinant human HDAC4 (627 to 1085) expressed in baculovirus using acetyl-Lys(trifluoroacetyl)-AMC as substrate after 2 hrs by fluorescence plate reader analysis.
In data set [4] the target is T2, Protein deacetylase HDAC6 (Homo sapiens) (UniProt Q9UBN7).
T2 sequence (whole entry): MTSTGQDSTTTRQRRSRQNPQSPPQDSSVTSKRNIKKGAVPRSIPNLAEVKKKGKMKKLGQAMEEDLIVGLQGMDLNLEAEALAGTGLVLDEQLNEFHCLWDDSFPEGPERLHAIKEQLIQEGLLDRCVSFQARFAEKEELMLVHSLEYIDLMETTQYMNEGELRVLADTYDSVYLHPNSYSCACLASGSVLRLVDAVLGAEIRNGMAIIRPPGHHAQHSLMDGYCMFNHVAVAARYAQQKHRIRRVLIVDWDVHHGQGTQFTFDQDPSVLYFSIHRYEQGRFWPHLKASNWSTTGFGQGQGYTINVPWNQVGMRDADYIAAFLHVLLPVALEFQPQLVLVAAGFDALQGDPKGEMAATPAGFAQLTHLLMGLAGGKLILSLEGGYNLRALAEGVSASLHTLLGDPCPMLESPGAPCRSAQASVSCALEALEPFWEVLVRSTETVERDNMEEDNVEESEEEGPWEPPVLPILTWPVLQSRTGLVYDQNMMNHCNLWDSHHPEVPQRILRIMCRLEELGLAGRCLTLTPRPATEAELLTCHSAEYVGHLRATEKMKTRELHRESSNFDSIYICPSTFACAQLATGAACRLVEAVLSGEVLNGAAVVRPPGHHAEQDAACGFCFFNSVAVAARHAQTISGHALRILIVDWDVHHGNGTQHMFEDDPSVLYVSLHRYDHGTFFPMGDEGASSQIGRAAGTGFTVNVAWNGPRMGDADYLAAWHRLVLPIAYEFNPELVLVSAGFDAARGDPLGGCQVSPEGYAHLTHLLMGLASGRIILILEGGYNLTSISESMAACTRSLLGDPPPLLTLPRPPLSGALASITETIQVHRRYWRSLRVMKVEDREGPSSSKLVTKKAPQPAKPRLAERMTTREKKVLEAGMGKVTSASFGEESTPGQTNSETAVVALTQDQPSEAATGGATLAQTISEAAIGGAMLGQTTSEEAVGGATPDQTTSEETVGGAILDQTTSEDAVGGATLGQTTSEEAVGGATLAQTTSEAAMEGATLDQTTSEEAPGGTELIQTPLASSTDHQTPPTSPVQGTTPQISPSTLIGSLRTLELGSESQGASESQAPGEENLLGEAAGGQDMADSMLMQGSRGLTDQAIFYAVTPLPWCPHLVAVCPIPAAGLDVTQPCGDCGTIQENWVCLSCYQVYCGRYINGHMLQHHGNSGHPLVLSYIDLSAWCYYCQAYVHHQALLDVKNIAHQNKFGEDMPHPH
As to the kind of experiment: Inhibition of HDAC6 in human HeLa cells assessed as inhibition of acetyl histone hydrolysis at 10 uM after 24 hrs by immunofluorescence assay relative to control. Format: cell-based. The essentials:
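HeLa cells (8000/well, MEM with 10% FBS) given compound 24 h (histone) or 6 h (tubulin). Fixed in 4% paraformaldehyde, permeabilized with 0.5% Triton X-100, stained with anti-acetyl-lysine or anti-acetyl-tubulin and Alexa 488 secondary plus Hoechst. Imaged at nine sites per well, 20×; percent inhibition relative to 0.2% DMSO controls.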

Data set [5] in a line: Aqueous thermodynamic solubility of the compound in potassium phosphate monobasic buffer at pH 7.5 after 24 hrs by LC-MS analysis. Particulars: read-out: Therm_solubility. Format: physicochemical.
Data set [6] in a line: Permeability in human Caco2 cells at pH 7.4. Particulars: Caco-2, pH 7.4, read-out: permeability. Format: ADME, cell-based. For orientation: Caco-2 monolayers are a common model of the intestinal barrier.
The nature of data set [7]: Efflux ratio of permeability in human Caco2 cells at pH 7.4. Format: ADME, cell-based. Particulars: Caco-2, pH 7.4.
The target in data set [8] is 72 kDa type IV collagenase (Homo sapiens) (UniProt P08253). As to the kind of experiment: Inhibition of MMP2 (unknown origin).
Data set [9] deals with T3, Matrix metalloproteinase-17 (Homo sapiens) (UniProt Q9ULZ9).
T3 sequence (whole entry): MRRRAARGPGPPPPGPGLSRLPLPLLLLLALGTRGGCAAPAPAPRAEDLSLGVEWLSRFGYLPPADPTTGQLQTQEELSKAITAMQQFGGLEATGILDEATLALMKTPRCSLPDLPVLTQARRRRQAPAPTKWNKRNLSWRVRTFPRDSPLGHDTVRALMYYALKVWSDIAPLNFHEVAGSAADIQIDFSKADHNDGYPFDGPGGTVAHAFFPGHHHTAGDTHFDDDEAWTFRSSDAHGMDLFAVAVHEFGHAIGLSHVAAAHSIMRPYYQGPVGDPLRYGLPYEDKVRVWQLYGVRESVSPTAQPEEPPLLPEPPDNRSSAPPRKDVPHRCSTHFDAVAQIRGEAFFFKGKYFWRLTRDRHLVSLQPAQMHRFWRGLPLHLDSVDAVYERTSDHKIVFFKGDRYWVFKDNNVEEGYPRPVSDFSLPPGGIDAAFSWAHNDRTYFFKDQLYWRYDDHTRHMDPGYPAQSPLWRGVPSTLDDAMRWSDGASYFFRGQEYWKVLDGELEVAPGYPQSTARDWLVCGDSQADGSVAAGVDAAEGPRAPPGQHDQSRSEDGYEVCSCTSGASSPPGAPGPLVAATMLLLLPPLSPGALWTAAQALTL
As to the kind of experiment: Inhibition of MMP4 (unknown origin).

For data set [10], the target named is Matrix metalloproteinase-9 (Homo sapiens) (UniProt P14780). Description: Inhibition of MMP9 (unknown origin).

pIC50: −log10 of the molar value. ≈ marks a conversion by molar mass, not a printed value.

Sequence of Histone deacetylase 4 (P56524 whole entry): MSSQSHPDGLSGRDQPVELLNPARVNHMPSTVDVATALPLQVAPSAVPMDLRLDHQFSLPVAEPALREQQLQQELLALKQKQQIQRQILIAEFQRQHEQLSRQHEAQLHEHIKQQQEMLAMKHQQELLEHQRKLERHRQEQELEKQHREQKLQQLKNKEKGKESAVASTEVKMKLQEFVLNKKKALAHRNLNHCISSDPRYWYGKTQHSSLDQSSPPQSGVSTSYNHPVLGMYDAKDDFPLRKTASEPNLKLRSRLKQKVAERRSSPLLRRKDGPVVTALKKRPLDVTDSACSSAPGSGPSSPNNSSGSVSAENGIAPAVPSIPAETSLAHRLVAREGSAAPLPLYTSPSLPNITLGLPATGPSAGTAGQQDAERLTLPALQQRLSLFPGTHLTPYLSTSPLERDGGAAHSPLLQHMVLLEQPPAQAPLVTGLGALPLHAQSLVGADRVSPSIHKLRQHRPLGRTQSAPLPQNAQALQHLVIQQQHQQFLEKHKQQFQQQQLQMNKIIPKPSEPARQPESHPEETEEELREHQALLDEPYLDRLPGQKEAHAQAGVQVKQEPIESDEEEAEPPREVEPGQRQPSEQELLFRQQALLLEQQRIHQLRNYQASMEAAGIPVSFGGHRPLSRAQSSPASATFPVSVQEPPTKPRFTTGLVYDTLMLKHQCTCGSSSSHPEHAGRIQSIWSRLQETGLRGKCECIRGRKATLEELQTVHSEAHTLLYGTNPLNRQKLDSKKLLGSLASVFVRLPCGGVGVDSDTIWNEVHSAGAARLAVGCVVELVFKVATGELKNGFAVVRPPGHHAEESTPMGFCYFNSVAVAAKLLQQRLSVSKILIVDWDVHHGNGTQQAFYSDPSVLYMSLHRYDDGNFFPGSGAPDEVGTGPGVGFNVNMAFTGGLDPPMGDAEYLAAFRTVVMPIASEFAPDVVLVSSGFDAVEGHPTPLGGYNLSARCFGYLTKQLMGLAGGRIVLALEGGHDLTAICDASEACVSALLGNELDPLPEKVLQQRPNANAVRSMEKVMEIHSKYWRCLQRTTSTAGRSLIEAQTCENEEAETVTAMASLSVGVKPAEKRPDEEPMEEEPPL
Sequence of Matrix metalloproteinase-9 (Homo sapiens) (P14780 whole entry): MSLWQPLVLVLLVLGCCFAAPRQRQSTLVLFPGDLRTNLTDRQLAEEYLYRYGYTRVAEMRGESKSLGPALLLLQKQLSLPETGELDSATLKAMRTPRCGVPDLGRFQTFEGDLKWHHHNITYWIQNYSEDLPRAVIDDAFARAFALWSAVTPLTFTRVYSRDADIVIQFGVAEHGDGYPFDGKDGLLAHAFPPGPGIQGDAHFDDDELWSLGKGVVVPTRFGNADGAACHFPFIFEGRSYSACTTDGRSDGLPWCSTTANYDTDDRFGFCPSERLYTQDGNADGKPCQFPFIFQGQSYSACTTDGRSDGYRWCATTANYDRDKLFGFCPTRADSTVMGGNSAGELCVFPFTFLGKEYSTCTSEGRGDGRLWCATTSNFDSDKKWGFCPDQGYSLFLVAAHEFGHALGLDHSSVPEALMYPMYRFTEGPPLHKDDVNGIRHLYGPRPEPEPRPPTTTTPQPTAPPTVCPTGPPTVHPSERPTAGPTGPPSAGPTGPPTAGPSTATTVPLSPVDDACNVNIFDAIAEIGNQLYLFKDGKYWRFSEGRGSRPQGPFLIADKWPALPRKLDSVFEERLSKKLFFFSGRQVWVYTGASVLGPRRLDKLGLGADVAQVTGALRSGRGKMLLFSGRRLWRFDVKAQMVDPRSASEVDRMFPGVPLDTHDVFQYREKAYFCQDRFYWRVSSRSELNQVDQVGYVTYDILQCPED
Sequence of 72 kDa type IV collagenase (Homo sapiens) (P08253 110-660 limits assumed): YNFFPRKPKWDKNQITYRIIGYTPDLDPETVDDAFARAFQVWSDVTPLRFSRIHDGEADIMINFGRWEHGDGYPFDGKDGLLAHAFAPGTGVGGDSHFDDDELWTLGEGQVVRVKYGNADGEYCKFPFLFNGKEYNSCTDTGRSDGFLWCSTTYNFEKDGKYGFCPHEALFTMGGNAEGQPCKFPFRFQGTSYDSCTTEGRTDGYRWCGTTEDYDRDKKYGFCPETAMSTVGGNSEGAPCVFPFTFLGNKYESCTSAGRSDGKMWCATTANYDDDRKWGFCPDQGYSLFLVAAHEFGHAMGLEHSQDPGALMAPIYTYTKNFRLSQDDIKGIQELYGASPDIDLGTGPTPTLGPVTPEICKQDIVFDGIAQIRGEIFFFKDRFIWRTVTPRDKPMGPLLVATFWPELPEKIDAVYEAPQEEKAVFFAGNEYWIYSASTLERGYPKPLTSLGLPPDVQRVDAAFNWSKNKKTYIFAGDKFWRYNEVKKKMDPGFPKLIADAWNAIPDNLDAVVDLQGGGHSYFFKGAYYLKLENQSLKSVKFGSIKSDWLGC

Usually pIC50 stands for the negative decadic logarithm of the IC50, by convention in mol/L. In the case of `Cn1cccc1C(=O)N1Cc2ccc(C(=O)NO)cc2C1`, the pIC50 in data set [1] and in data set [3] was below 4.30 each time. In [2], the Ratio IC50 turned out to be 40.
Consider `CC(C)(C)C(=O)N1CCc2cc(C(=O)NO)ccc2C1`, for which the pIC50 in [1] and in data set [3] was below 4.30 each time. For the same molecule, the Ratio IC50 in [2] came to 40.
As for `Cn1cccc1C(=O)N1CCCc2cc(C(=O)NO)ccc2C1`, the pIC50 in data set [1] and in data set [3] was below 4.30 each time. For the same molecule, in [2], the Ratio IC50 worked out at 40.
Take `CC(C)(C)C(=O)N1Cc2ccc(C(=O)NO)cc2C1`: the pIC50 in data set [1] and in data set [3] was below 4.30 each time. Further, in [2], the Ratio IC50 came out at 40.
The term inhibition denotes the percentage by which the read-out fell short of the control. Regarding `Cn1cccc1C(=O)NCc1ccc(C(=O)NO)cc1`, in data set [2], the Ratio IC50 was determined as 40. The pIC50 in data set [3] was 4.82. Further, the inhibition in [4] amounted to 26%.
A word on the efflux ratio: it is a quotient of directional permeabilities that is used to spot active efflux. In the case of `Cn1cccc1C(=O)N1CCc2cc(C(=O)NO)ccc2C1`, the negative-log IC50 (pIC50) in data set [1] and in [3] was below 4.30 in each case. The solubility thermodynamic at 24 h in data set [5] worked out at 2000 µM (≈ 599 µg/mL). The Papp in data set [6] is 22 ×10⁻⁶ cm/s. Besides, in data set [7], the efflux ratio was 1.5. In addition, the INH in data set [8], in [9] and in data set [10] was above 100 µM in each case.

For the origin of these results see ChEMBL document CHEMBL2429834, “Potent histone deacetylase inhibitors derived from 4-(aminomethyl)-N-hydroxybenzamide with high selectivity for the HDAC6 isoform” (J Med Chem, 2013).
